Bioassay records deposited in PubChem by several laboratories.
Shown are actives, neighbours in structure and some others; about 3% of the full set was active somewhere.
ROMK mod – modulators of human ROMK potassium channel; 2% of 130,000 active; Tet-inducible ROMK, thallium flux fluorescence; actives lie on both sides; AID 1918; B-score at 10 µM;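 active = signal ratio slope over the read window, or its plate-corrected B-score, at least 3 SD from the plate mean, either direction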;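 also: B-score of the F/F0 ratio slope over 7 to 12 s after thallium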
Target sequence (P48048 whole entry, looked up): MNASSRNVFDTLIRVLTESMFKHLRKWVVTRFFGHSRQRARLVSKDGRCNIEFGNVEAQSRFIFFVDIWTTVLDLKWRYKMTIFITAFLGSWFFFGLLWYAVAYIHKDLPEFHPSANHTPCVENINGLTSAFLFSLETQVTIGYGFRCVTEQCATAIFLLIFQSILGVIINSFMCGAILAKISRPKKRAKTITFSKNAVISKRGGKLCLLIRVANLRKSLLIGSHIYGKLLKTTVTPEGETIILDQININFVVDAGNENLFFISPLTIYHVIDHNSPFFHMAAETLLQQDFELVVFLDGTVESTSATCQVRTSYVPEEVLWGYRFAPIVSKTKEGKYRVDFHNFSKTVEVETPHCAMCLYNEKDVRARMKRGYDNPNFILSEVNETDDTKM
Rad51 HR inh – Rad51 (human) homologous recombination inhibition; 0.085% of 200,000 active; AID 1385; hRad51 DNA strand exchange, fluorescence dequenching; inhibition, % at 10 µM; Q06609;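 active = inhibition above 40% at the single screening dose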
Target sequence (Q06609 whole entry, looked up): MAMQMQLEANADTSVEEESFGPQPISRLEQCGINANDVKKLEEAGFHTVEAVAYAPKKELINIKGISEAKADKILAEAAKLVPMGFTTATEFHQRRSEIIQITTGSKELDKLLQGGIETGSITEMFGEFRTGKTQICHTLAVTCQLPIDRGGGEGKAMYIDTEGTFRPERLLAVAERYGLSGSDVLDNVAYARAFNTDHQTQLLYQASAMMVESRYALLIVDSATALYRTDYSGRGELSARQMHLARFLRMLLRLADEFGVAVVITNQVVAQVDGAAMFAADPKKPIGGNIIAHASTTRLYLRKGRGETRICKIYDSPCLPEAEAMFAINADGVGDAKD
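Material: human Rad51–ssDNA filaments; Probe or stimulus: labelled 47-mer dsDNA for strand exchange; Doses: single 10 µM dose; Incubation: 37 °C 15-min filament assembly, 30-min compound preincubation, 15-min exchange; Technique: FRET fluorescence dequenching, excitation 485 nm, emission 520 nm; Measure: Fluorescence-based percent inhibition, control- and blank-normalised; Benchmarks: plate control and blank wells.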
PKD1 kinase inh – blocks activity of human protein kinase D1 | 0.056% of 200,000 active | Q15139 | AID 797 | inhibition, % (concentration not given with the values) | PKD1 kinase fluorescence polarization assay; in the data active = inhibition above about 50%
KCC2 mod – KCC2 (human) Cl- transport modulation. Q9H2X9. KCC2 cells, thallium flux FluoZin-2 fluorescence. 2.2% of 190,000 active. B-score of Tl+ flux slope (higher = more flux/activation; lower = inhibition) at 10 µM;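 active = thallium flux slope and its plate-corrected score both differing from the plate sample mean at a set confidence after two filtering rounds, in either direction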;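 also: slope of fluorescence scaled to starting intensity during 10 to 20 s after thallium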
KCC2 secondary – confirmation of human KCC2 transport modulators; HEK293-KCC2, thallium flux, FluoZin2 fluorescence; hits give high values; shares compounds with KCC2 mod; AID 1713; normalised thallium flux (F/F0 slope) at 10 µM; 15% of 3,700 active;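 active = thallium flux slope above the same plate's solvent-only control mean plus 3 SD; inconclusive = the two replicate wells disagree; inactive = no significant difference from solvent-only control wells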
KCC2 bumet counter – bumetanide-insensitive thallium flux in KCC2 cells with ouabain, counter-screen | normalized thallium flux at 10 µM | AID 1714 | HEK293-KCC2 + bumetanide/ouabain, thallium flux FluoZin2; hits give high values | 49% of 3,700 active | shares compounds with KCC2 mod;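 active = thallium entry rate above the same plate's blocked-transporter control wells by more than 3 SD; inconclusive = the two repeat wells disagree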;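 also: raw slope of fluorescence over initial fluorescence between 10 and 20 s after thallium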
KCC2 secondary2 – KCC2 (human) modulation, second secondary assay | shares compounds with KCC2 mod | HEK293-KCC2, thallium flux FluoZin2 fluorescence; actives lie on both sides; F/F0 rise rate, 10–20 s post-thallium | normalized thallium flux at 10 µM | 23% of 3,700 active;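 active = thallium flux slope more than 3 SD above or below the plate's solvent-only control mean, mostly below; inconclusive = the two repeat wells disagreed; inactive = no significant shift from solvent-only controls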
HEK counter1 – counter-screen for KCC2 modulators: effect in parental HEK293 cells. shares compounds with KCC2 mod. thallium flux FluoZin2, ouabain; baseline-ratio fluorescence slope, 10–20 s after thallium. thallium flux rate (normalised fluorescence) at 10 µM. 46% of 3,700 active. AID 1716;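 active = thallium flux rate significantly above the same plate's solvent-only control wells, beyond their mean plus 3 SD; inconclusive = the two replicate wells gave conflicting results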
KCC2 retest ouab – modulates human KCC2 on retest with ouabain | shares compounds with KCC2 mod | HEK293-KCC2, thallium flux FluoZin2 fluorescence; bidirectional: low = inhibitor, high = activator | raw Tl+ flux slope (below DMSO = inhibition, above = activation) at 10 µM | 48% of 3,700 active | AID 1717;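 active = thallium flux slope beyond 3 SD from same-plate DMSO control mean in most replicates, usually higher, sometimes lower; inconclusive = repeat tests gave conflicting results; inactive = no significant difference from controls in most replicates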;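 also: slope of initial-normalized fluorescence between seconds 10 and 20 after thallium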
HEK counter2 – acts in parental HEK cells, second KCC2 counter-screen | shares compounds with KCC2 mod | HEK293 parental, thallium flux FluoZin-2 fluorescence slope | thallium flux slope at 10 µM | 33% of 3,700 active;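 active = thallium flux slope above the same plate's solvent-control mean plus 3 SD in both duplicate wells; inconclusive = duplicate wells that disagreed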;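 also: run without ouabain in cells lacking the KCC2 cotransporter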
Of the large screens only hits and unclear results are named; the others gave an inactive call (follow-up assays come after a bar, where shown).

COc1cc(C(=O)NCCc2cn3ccc(C)cc3n2)cc(OC)c1OC	KCC2 mod -3.4 (no result: ROMK mod) | KCC2 secondary inconclusive | KCC2 bumet counter inconclusive | KCC2 secondary2 inactive | HEK counter1 inactive | KCC2 retest ouab inactive | HEK counter2 inactive
COc1cccc(C(=O)Nc2nnc(-c3ccc(F)cc3)o2)c1	KCC2 mod 15 (no result: ROMK mod, PKD1 kinase inh) | KCC2 secondary 0.0096 | KCC2 bumet counter 0.05 | KCC2 secondary2 0.047 | HEK counter1 0.035 | KCC2 retest ouab 0.047 | HEK counter2 0.023
Cc1ccccc1NC(=S)N/N=C/C(C)c1ccccc1 (stereo not given)	KCC2 mod 14 | KCC2 secondary inactive | KCC2 bumet counter 0.027 | KCC2 secondary2 inactive | HEK counter1 0.015 | KCC2 retest ouab inconclusive | HEK counter2 0.018
N#C/C(=C\c1cccnc1)c1nc2ccccc2[nH]1	none (no result: ROMK mod, PKD1 kinase inh)
O=C(Cc1csc(Nc2nc(=S)[nH]c3ccccc23)n1)N1CCN(c2cccc(Cl)c2)CC1	KCC2 mod 25 | KCC2 secondary inconclusive | KCC2 bumet counter 0.075 | KCC2 secondary2 inactive | HEK counter1 0.03 | KCC2 retest ouab 0.053 | HEK counter2 0.014
CCCCNC(=O)c1cccc2c(=O)c(C)c(-c3ccccc3)oc12	none (no result: ROMK mod)
COc1ccc(-c2nnc(SCc3ncc(-c4ccccc4)o3)o2)cc1	KCC2 mod -2.98 | KCC2 secondary inactive | KCC2 bumet counter inactive | KCC2 secondary2 inconclusive | HEK counter1 inactive | KCC2 retest ouab inactive | HEK counter2 inactive
Cc1nn(-c2ccccc2)c(Cl)c1/C=C1\SC(=S)NC1=O	KCC2 mod 35 | KCC2 secondary 0.037 | KCC2 bumet counter 0.16 | KCC2 secondary2 inactive | HEK counter1 0.063 | KCC2 retest ouab 0.067 | HEK counter2 0.027
CCN1CCN(c2cc(C)nc(-c3ccccc3O)n2)CC1	none (no result: PKD1 kinase inh)
O=C(O)CCCCCNC(=O)Cn1nnc2ccccc2c1=O	none (no result: ROMK mod, PKD1 kinase inh)
O=C(O)c1cccc2c1C(=O)c1ccccc1-2	none (no result: ROMK mod, PKD1 kinase inh)
CCOc1ccc(C2/C(=C(/O)c3ccccc3)C(=O)C(=O)N2CCCN(C)C)cc1OC (stereo not given)	none (no result: Rad51 HR inh)
CC1CCCCC1NC(=S)NC(=O)c1cccs1 (stereo not given)	KCC2 mod 117 (no result: ROMK mod, PKD1 kinase inh) | KCC2 secondary 0.027 | KCC2 bumet counter 0.14 | KCC2 secondary2 inactive | HEK counter1 0.058 | KCC2 retest ouab 0.064 | HEK counter2 0.017
COc1ccc(Cl)cc1NC(=O)CC(C)=O	KCC2 mod 7.3 (no result: ROMK mod) | KCC2 secondary inconclusive | KCC2 bumet counter inconclusive | KCC2 secondary2 inactive | HEK counter1 inactive | KCC2 retest ouab inactive | HEK counter2 inactive
O=c1cc(CSc2nnnn2-c2ccccc2)nc2sccn12	none
CC1Cc2ccccc2N1C(=O)COC(=O)c1cccnc1Cl (stereo not given)	KCC2 mod -4.01 (no result: ROMK mod) | KCC2 secondary inactive | KCC2 bumet counter inactive | KCC2 secondary2 inactive | HEK counter1 inactive | KCC2 retest ouab inconclusive | HEK counter2 inconclusive
CC12CC3(C)CC(C)(C1)CC(C(=O)NC(=S)N1CCCC1)(C2)C3	KCC2 mod 7.86 | KCC2 secondary inactive | KCC2 bumet counter 0.00949 | KCC2 secondary2 inactive | HEK counter1 0.0102 | KCC2 retest ouab inconclusive | HEK counter2 inconclusive
S=c1[nH]cnc2scc(-c3ccc(Br)cc3)c12	KCC2 mod 48 | KCC2 secondary 0.055 | KCC2 bumet counter 0.14 | KCC2 secondary2 inconclusive | HEK counter1 inconclusive | KCC2 retest ouab 0.094 | HEK counter2 0.027
Cc1nnc(SCC2=C(C(=O)O)N3C(=O)C(NC(=O)C(C)n4nc(C(F)(F)F)cc4C)C3SC2)s1 (stereo not given)	none
COc1ccc(N(CC(=O)NCCC2=CCCCC2)S(=O)(=O)c2ccc(C)cc2)cc1	none
Cc1ccc(C(=O)O)cc1NC(=O)CSc1ncnc2sc3c(c12)CCC3	KCC2 mod 10 (no result: ROMK mod, Rad51 HR inh, PKD1 kinase inh) | KCC2 secondary inactive | KCC2 bumet counter 0.016 | KCC2 secondary2 inactive | HEK counter1 0.017 | KCC2 retest ouab 0.025 | HEK counter2 0.018
Cc1cc(C)nc(Sc2nc(C)nc3c2oc2ccccc23)n1	none (no result: KCC2 mod) | KCC2 secondary inactive | KCC2 bumet counter inactive | KCC2 secondary2 inactive | HEK counter1 inactive | KCC2 retest ouab inactive | HEK counter2 inactive
C=CCCCCCCCCC(=O)Nc1ncccn1	none (no result: PKD1 kinase inh)
COc1ccccc1NC(=S)N1CCC(C(=O)c2ccc(F)cc2)CC1	none
Cc1ccc(Cl)cc1N1CCN(C(=O)Cc2csc(Nc3nc(=S)[nH]c4ccccc34)n2)CC1	KCC2 mod 19 | KCC2 secondary 0.013 | KCC2 bumet counter 0.053 | KCC2 secondary2 inconclusive | HEK counter1 0.032 | KCC2 retest ouab 0.054 | HEK counter2 0.014
Cc1cccc(C(=O)NC(=S)NNC(=O)Cc2ccccc2)c1	KCC2 mod 14 | KCC2 secondary 0.019 | KCC2 bumet counter 0.048 | KCC2 secondary2 inactive | HEK counter1 0.025 | KCC2 retest ouab 0.041 | HEK counter2 0.015
COCC(=O)Nc1nc2ccccc2s1	none
O=C(Nc1ccc(NC(=S)NC(=O)C(c2ccccc2)c2ccccc2)cc1)c1ccccc1	none (no result: ROMK mod)
CCOC(=O)c1nc(C)nc(Sc2n[nH]c(-c3cc(C(F)(F)F)cc(C(F)(F)F)c3)n2)c1C	KCC2 mod -3.6 (no result: PKD1 kinase inh) | KCC2 secondary inactive | KCC2 bumet counter inactive | KCC2 secondary2 inactive | HEK counter1 inconclusive | KCC2 retest ouab 0.017 | HEK counter2 inactive
S=c1nc(C2CC2)n(-c2ccccc2)[nH]1	KCC2 mod 3.98 (no result: ROMK mod, PKD1 kinase inh) | KCC2 secondary 0.0145 | KCC2 bumet counter 0.0124 | KCC2 secondary2 inactive | HEK counter1 0.01 | KCC2 retest ouab inconclusive | HEK counter2 inconclusive
OC1(c2ccccc2)c2ccccc2-c2ncccc21 (stereo not given)	none
Cc1ccc2c(Cl)cc(Cl)c(OCC(=O)NC3CCS(=O)(=O)C3)c2n1 (stereo not given)	KCC2 mod 10 (no result: ROMK mod) | KCC2 secondary inactive | KCC2 bumet counter 0.019 | KCC2 secondary2 inactive | HEK counter1 0.016 | KCC2 retest ouab 0.022 | HEK counter2 0.015
C#CC[N+](C)(C)CCN1C(=O)C2C(c3ccccc3)C=CC(c3ccccc3)C2C1=O (stereo not given)	none
COc1ccc(Cn2nnnc2C(c2cc3cccc(C)c3[nH]c2=O)N2CCN(C)CC2)cc1 (stereo not given)	none
c1ccc(-c2nc(CSc3n[nH]c(-c4cccs4)n3)cs2)cc1	KCC2 mod -3.8 (no result: ROMK mod) | KCC2 secondary inactive | KCC2 bumet counter inactive | KCC2 secondary2 0.024 | HEK counter1 inactive | KCC2 retest ouab inactive | HEK counter2 inactive
